From paper PMC7029794 (Cancer chemotherapy and pharmacology, 2019)
Like-named read-outs stand apart in the source and are kept apart here. Blank lines part the entries; values can stand above or below the molecule they belong to.

Columns and labels:
[1] = adults at the recommended dose; cited from earlier work
[2] = in vivo, po, 30 mg/kg, cited from earlier work
[3] = CF1 mice, 5 minutes after injection, cited from earlier work
[4] = cited from earlier work
[5] = assay type: in vivo, CD1 nude mice
How it was run: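 Female CD1 nude mice (n=9) bearing cortical SJ-DIPGx7 allografts received a single oral 100 mg/kg dose (10 mg/ml in 0.5% methyl cellulose). Sampling used a population design with multiple samples per mouse up to 24 h: retro-orbital bleeds and terminal cardiac puncture, into heparin. Plasma was assayed by LC-MS/MS. A one-compartment model with an oral dosing compartment was fitted by nonlinear mixed-effects modelling (NONMEM).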

[6] = Cerebral microdialysis study in non-tumor bearing mice; assay type: in vivo, CD1 nude mice; conditions: 100 mg/kg oral
How it was run: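 After a single oral 100 mg/kg dose, brain ECF was microdialysed with Ringer's after at least 1 h probe equilibration. Plasma was sampled at 0.08, 1.5 and 7 h (some at 24 h). ECF was corrected by in vitro probe recovery at 1 μg/mL, 37°C, 0.5 μL/min. A one-compartment plus ECF compartment model was fitted in NONMEM with plasma parameters fixed.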

[7] = tested on: CDK-cyclin D1; conditions: read-out: IC50 for CDK-cyclin D1; no reference given; cited from earlier work
[8] = Cerebral microdialysis study in mice bearing SJ-DIPGx7; assay type: in vivo, CD1 nude mice; conditions: glioma mice, 100 mg/kg oral
How it was run: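 Female CD1 nude mice with cortical allografts of 1·10^6 SJ-DIPGx7 cells (n=16); a guide cannula was implanted stereotactically into the cortex. After a single oral 100 mg/kg dose, tumor ECF was microdialysed with Ringer's after at least 1 h probe equilibration, and plasma was sampled at 0.08, 1.5 and 7 h (some at 24 h). ECF values were corrected by per-probe in vitro recovery. Data were fitted in NONMEM with plasma parameters and V3 fixed.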

[9] = Ribociclib protein binding in mouse plasma; assay type: in vitro ADME; conditions: CD1, mouse
How it was run: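 The test compound was spiked into CD1 mouse plasma (sodium heparin) at final 500, 1000, 2500 and 5000 ng/ml. Spiked plasma was ultrafiltered through a 10 kDa cut-off device by centrifugation for 30 min at 3600 rpm, 37°C, and the filtrate was stored at −80°C. Fraction unbound was calculated as the filtrate concentration divided by the total plasma concentration.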

[10] = Full-plasma PK study, glioma mice, 100 mg/kg oral

SMILES: CCN1CCN(Cc2ccc(Nc3ncc(F)c(-c4cc(F)c5nc(C)n(C(C)C)c5c4)n3)nc2)CC1 [abemaciclib]
plasma AUC [1]: 5520 ng·h/mL | Kp,brain ([2]; 24 h): 0.21 ± 0.04 | Kp,uu ([2]; 24 h): 0.03 ± 0.01 | plasma AUC [2]: 69,300 ng/ml*hr

SMILES: CC(=O)c1c(C)c2cnc(Nc3ccc(N4CCNCC4)cn3)nc2n(C2CCCC2)c1=O [palbociclib]
Kp,uu [3]: 0.01 ± 0.003 | Kp,brain ([3]; dose 0.5 μmole/kg): 0.13 ± 0.04

half-life ([5]; CD1 nude, mouse, plasma, po, 100 mg/kg): 4.67 ± 0.64 h | θCL Clearance, Estimate (%RSE) [5, 10]: 2.78 (1.8) L/hr/kg | θKa First-order absorption constant, Estimate (%RSE) [5, 10]: 2.75 (5.26) 1/hr | θVc Volume of central compartment, Estimate (%RSE) [5, 10]: 18.6 (3.87) L/kg | θCL23 Influx clearance from plasma to ECF compartment, Estimate (%RSE) [6]: 0.124 (26.8) L/hr/kg | θCL32 Efflux clearance from ECF to plasma compartment, Estimate (%RSE) [6]: 7.78 (8.81) L/hr/kg | AUC(0-t) ([6]; CD1 nude, mouse, brain ECF, po, 100 mg/kg, Brain/tumor ECF AUC0–24h, n=12, brain ECF): 736 ± 610 ng·h/mL | AUC(0-t) ([8]; CD1 nude, mouse, tumor ECF, po, 100 mg/kg, Brain/tumor ECF AUC0–24h, n=16, tumor ECF): 433 ± 451 ng·h/mL | θCL23 Influx clearance from plasma to ECF compartment, Estimate (%RSE) [8]: 0.000000838 (24) L/hr/kg | θCL32 Efflux clearance from ECF to plasma compartment, Estimate (%RSE) [8]: 0.0000808 (11.5) L/hr/kg | fraction unbound at 30 min [9]: 0.23
SMILES: CN(C)C(=O)c1cc2cnc(Nc3ccc(N4CCNCC4)cn3)nc2n1C1CCCC1 [ribociclib, Ribociclib]
fraction unbound ([4]; assumed value for phase I comparison): 0.30 | unbound AUC ([4]; phase I study, assuming a fraction unbound of 0.30): ~ 6000 ng/ml*hr | IC50 [7]: 10 nM
